Values after ≈ are worked out from the molar mass of the structure shown.
How the values were obtained:
Format in all cases: functional
[1] = tested on: Staphylococcus aureus; test: Antibacterial activity against Staphylococcus aureus after 16 to 18 hrs by serial dilution method
Summary of the method: (§1)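 MIC by serial dilution: compound dissolved in serially diluted DMF, a standard drop of prepared culture added to each dilution, incubated 16–18 h at 37 °C; MIC taken as the endpoint.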

[2] = tested on: Bacillus subtilis; test: Antibacterial activity against Bacillus subtilis after 16 to 18 hrs by serial dilution method; summary of the method: as §1
[3] = tested on: Escherichia coli; test: Antibacterial activity against Escherichia coli after 16 to 18 hrs by serial dilution method; summary of the method: as §1
[4] = tested on: Pseudomonas aeruginosa; test: Antibacterial activity against Pseudomonas aeruginosa after 16 to 18 hrs by serial dilution method; summary of the method: as §1
[5] = tested on: Candida albicans; test: Antifungal activity against Candida albicans after 16 to 18 hrs by serial dilution method; summary of the method: as §1

In the case of `Cc1n[nH]cc1/C=N/n1c(-c2ccccc2)nn(CN2CCN(C)CC2)c1=S`, the MIC [1] is reported as 12.5 µg/mL (≈ 31.5 µM), the MIC [2] is reported as 12.5 µg/mL (≈ 31.5 µM) and the MIC [3] is reported as 6 µg/mL (≈ 15.1 µM). It also gave an MIC [4] of 12.5 µg/mL (≈ 31.5 µM) and an MIC [5] of 6 µg/mL (≈ 15.1 µM).

`CCCc1nn(CN2CCN(C)CC2)c(=S)n1/N=C/c1c[nH]nc1-c1ccc(Cl)cc1` gave an MIC [1] of 3 µg/mL (≈ 6.54 µM), an MIC [2] of 3 µg/mL (≈ 6.54 µM) and an MIC [3] of 3 µg/mL (≈ 6.54 µM). It also gave an MIC [4] of 3 µg/mL (≈ 6.54 µM) and an MIC [5] of 3 µg/mL (≈ 6.54 µM).

`CCCc1nn(CN2CCN(C)CC2)c(=S)n1/N=C/c1c[nH]nc1-c1ccc(C)cc1` gave an MIC [1] of 6 µg/mL (≈ 13.7 µM), an MIC [2] of 12.5 µg/mL (≈ 28.5 µM) and an MIC [3] of 6 µg/mL (≈ 13.7 µM). For the same molecule, the MIC [4] was 6 µg/mL (≈ 13.7 µM) and the MIC [5] was 6 µg/mL (≈ 13.7 µM).

`COc1ccc(-c2n[nH]cc2/C=N/n2c(-c3ccccc3)nn(CN3CCN(C)CC3)c2=S)cc1` was tested, and the MIC [1] was 6 µg/mL (≈ 12.3 µM), the MIC [2] was 6 µg/mL (≈ 12.3 µM) and the MIC [3] was 6 µg/mL (≈ 12.3 µM). It also gave an MIC [4] of 3 µg/mL (≈ 6.14 µM) and an MIC [5] of 6 µg/mL (≈ 12.3 µM).

`Cc1ccc(-c2n[nH]cc2/C=N/n2c(-c3ccccc3)nn(CN3CCN(C)CC3)c2=S)cc1` was tested, and the MIC [1] was 6 µg/mL (≈ 12.7 µM), the MIC [2] was 12.5 µg/mL (≈ 26.4 µM) and the MIC [3] was 6 µg/mL (≈ 12.7 µM). The MIC [4] was 3 µg/mL (≈ 6.35 µM) and the MIC [5] was 3 µg/mL (≈ 6.35 µM).

In the case of `CCCc1nn(CN2CCN(C)CC2)c(=S)n1/N=C/c1c[nH]nc1-c1ccc(OC)cc1`, the MIC [1] is reported as 6 µg/mL (≈ 13.2 µM), the MIC [2] is reported as 12.5 µg/mL (≈ 27.5 µM) and the MIC [3] is reported as 12.5 µg/mL (≈ 27.5 µM). It also gave an MIC [4] of 6 µg/mL (≈ 13.2 µM) and an MIC [5] of 6 µg/mL (≈ 13.2 µM).

`Cc1nn(CN2CCN(C)CC2)c(=S)n1/N=C/c1c[nH]nc1-c1ccccc1` showed an MIC [1] of 6 µg/mL (≈ 15.1 µM), an MIC [2] of 6 µg/mL (≈ 15.1 µM) and an MIC [3] of 12.5 µg/mL (≈ 31.5 µM). The MIC [4] was 6 µg/mL (≈ 15.1 µM) and the MIC [5] was 6 µg/mL (≈ 15.1 µM).

Work on `COc1ccc(-c2n[nH]cc2/C=N/n2c(C)nn(CN3CCN(C)CC3)c2=S)cc1` yielded an MIC [1] of 6 µg/mL (≈ 14.1 µM), an MIC [2] of 6 µg/mL (≈ 14.1 µM) and an MIC [3] of 6 µg/mL (≈ 14.1 µM). For the same molecule, the MIC [4] was 1.5 µg/mL (≈ 3.52 µM) and the MIC [5] was 6 µg/mL (≈ 14.1 µM).

`Cc1n[nH]cc1/C=N/n1c(C)nn(CN2CCN(C)CC2)c1=S` gave an MIC [1] of 12.5 µg/mL (≈ 37.4 µM), an MIC [2] of 6 µg/mL (≈ 17.9 µM) and an MIC [3] of 6 µg/mL (≈ 17.9 µM). For the same molecule, the MIC [4] was 6 µg/mL (≈ 17.9 µM) and the MIC [5] was 6 µg/mL (≈ 17.9 µM).

`Cc1ccc(-c2n[nH]cc2/C=N/n2c(C)nn(CN3CCN(C)CC3)c2=S)cc1` showed an MIC [1] of 12.5 µg/mL (≈ 30.4 µM), an MIC [2] of 6 µg/mL (≈ 14.6 µM) and an MIC [3] of 6 µg/mL (≈ 14.6 µM). The MIC [4] was 12.5 µg/mL (≈ 30.4 µM) and the MIC [5] was 6 µg/mL (≈ 14.6 µM).

`OC(Cn1cncn1)(Cn1cncn1)c1ccc(F)cc1F` [FLUCONAZOLE] gave an MIC [5] of 6 µg/mL (≈ 19.6 µM).

`CN1CCN(Cn2nc(-c3ccccc3)n(/N=C/c3c[nH]nc3-c3ccccc3)c2=S)CC1` showed an MIC [1] of 6 µg/mL (≈ 13.1 µM), an MIC [2] of 12.5 µg/mL (≈ 27.3 µM) and an MIC [3] of 6 µg/mL (≈ 13.1 µM). For the same molecule, the MIC [4] was 6 µg/mL (≈ 13.1 µM) and the MIC [5] was 6 µg/mL (≈ 13.1 µM).

`CCCc1nn(CN2CCN(C)CC2)c(=S)n1/N=C/c1c[nH]nc1-c1ccccc1` showed an MIC [1] of 6 µg/mL (≈ 14.1 µM), an MIC [2] of 6 µg/mL (≈ 14.1 µM) and an MIC [3] of 12.5 µg/mL (≈ 29.4 µM). The MIC [4] was 12.5 µg/mL (≈ 29.4 µM) and the MIC [5] was 6 µg/mL (≈ 14.1 µM).

In the case of `NC(=O)N/N=C/c1ccc([N+](=O)[O-])o1` [NITROFURAZONE], the MIC [1] is reported as 12.5 µg/mL (≈ 63.1 µM), the MIC [2] is reported as 12.5 µg/mL (≈ 63.1 µM) and the MIC [3] is reported as 6 µg/mL (≈ 30.3 µM). For the same molecule, the MIC [4] was 12.5 µg/mL (≈ 63.1 µM).

From ChEMBL document CHEMBL1153621, “Regioselective reaction: synthesis, characterization and pharmacological studies of some new Mannich bases derived from 1,2,4-triazoles” (2009)
